# Compounds with a hit are over-represented: about 3.4% of the library has one in this group of screens.
# Redox H2O2 prof: compounds producing H2O2 with reducing agent – biochemical, NIH compound library profiling, artefact control for MLSCN library redox annotation, primary screen. DTT-dependent redox cycling H2O2, phenol red/HRP absorbance; 100% = 100 µM peroxide control, 0% = buffer. AID 878, 2007. 0.03% of 200,000 active. activation, % at 10 µM;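 active means activation of at least 50% relative to the plate's high and low controls in the primary single-dose screen; inactive means activation below 50%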;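 further: compound incubated with DTT at 0.8 mM final as the reducing agent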
# MDM2 E3 inh: MDM2-luciferase reporter signal enhancers, primary screen, MDM2 E3 ligase inhibitor project, cell-based, luminescence, 1536-well; AID 1230, 2008; signal enhancement, % at 5 µM; E3 ubiquitin-protein ligase Mdm2 (Homo sapiens), Q00987; cell-based MDM2 ubiquitination luciferase reporter, 2 h; 0 = plate control, 100 = twice control, blank-subtracted; 0.11% of 210,000 active;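 active means signal enhancement of 30% or more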;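 further: luminescence tracks abundance of the self-degrading MDM2-luciferase fusion protein; higher signal means inhibition of MDM2 E3 ligase activity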
#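 Test system: mammalian cells stably expressing self-ubiquitinating, self-degrading MDM2 E3–luciferase fusion; Amount: 2000 cells in each well; Medium: DMEM; Schedule: 4 h settle plus 2 h compound, 37 °C; Technique: SteadyLite luciferase luminescence after 15 min room-temperature reagent incubation; Benchmarks: plate control and blank wells.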
# ROMK primary: ROMK potassium channel modulators, primary screen, cell-based, thallium flux, MLSMR library; Tet-inducible ROMK, thallium flux fluorescence; actives lie on both sides; AID 1918, 2009; 2% of 130,000 active; ATP-sensitive inward rectifier potassium channel 1 (Homo sapiens), P48048; B-score at 10 µM;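 active means signal ratio slope over the read window, or its plate-corrected B-score, at least 3 SD from the plate mean, either direction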;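 further: B-score of the F/F0 ratio slope over 7 to 12 s after thallium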
# Target sequence (P48048 whole entry, looked up): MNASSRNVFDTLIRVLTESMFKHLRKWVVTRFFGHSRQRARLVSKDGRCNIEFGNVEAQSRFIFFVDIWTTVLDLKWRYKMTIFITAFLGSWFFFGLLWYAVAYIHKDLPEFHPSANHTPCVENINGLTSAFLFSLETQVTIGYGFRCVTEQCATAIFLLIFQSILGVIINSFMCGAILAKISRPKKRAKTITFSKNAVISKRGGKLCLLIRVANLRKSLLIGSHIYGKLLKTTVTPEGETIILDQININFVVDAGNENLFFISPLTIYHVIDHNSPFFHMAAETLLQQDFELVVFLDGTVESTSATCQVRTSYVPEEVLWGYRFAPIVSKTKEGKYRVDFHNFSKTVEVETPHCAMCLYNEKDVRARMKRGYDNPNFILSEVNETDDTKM
# p97 ATPase inh: inhibitors of human p97 ATPase, primary screen, biochemical. Transitional endoplasmic reticulum ATPase (Homo sapiens), P55072. inhibition, % at 8 µM. AID 1481, 2009. 0.42% of 220,000 active. recombinant p97 ATPase, Kinase-Glo ATP luminescence, 3 h; in the data active means inhibition above about 15%;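 further: 0% = DMSO vehicle and 100% = wells lacking enzyme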
# Cl transport mod: KCC2 cotransporter modulators, thallium flux, primary screen, cell-based, HEK293 KCC2, FluoZin-2 fluorescence, MLSMR | Solute carrier family 12 member 5 (Homo sapiens), Q9H2X9 | KCC2 cells, thallium flux FluoZin-2 fluorescence | B-score of Tl+ flux slope (higher = more flux/activation; lower = inhibition) at 10 µM | 2.2% of 190,000 active | AID 1456, 2008;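 active means thallium flux slope and its plate-corrected score both differing from the plate sample mean at a set confidence after two filtering rounds, in either direction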;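 further: slope of fluorescence scaled to starting intensity during 10 to 20 s after thallium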
# PKD1 kinase inh: inhibitors of human PKD1 kinase, biochemical, fluorescence polarization; Serine/threonine-protein kinase D1 (Homo sapiens), Q15139; PKD1 kinase fluorescence polarization assay; inhibition, % (no concentration beside the values); 0.056% of 200,000 active; in the data active means inhibition above about 50%
# KCC2 sec1: KCC2 modulators in sodium-free buffer, confirmation, cell-based, HEK293 KCC2, thallium flux, secondary assay | shares compounds with Cl transport mod | FluoZin2 fluorescence; hits give high values | normalised thallium flux (F/F0 slope) at 10 µM | 15% of 3,700 active | AID 1713, 2009;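 active means thallium flux slope above the same plate's solvent-only control mean plus 3 SD; inconclusive means the two replicate wells disagree; inactive means no significant difference from solvent-only control wells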
# KCC2 bumet counter: thallium flux persisting under bumetanide in KCC2 cells, confirmation, counter-screen for KCC2 modulator project, cell-based, HEK293 KCC2, FluoZin2, secondary assay 3; shares compounds with Cl transport mod; HEK293-KCC2 + bumetanide/ouabain; hits give high values; normalized thallium flux at 10 µM; 49% of 3,700 active;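 active means thallium entry rate above the same plate's blocked-transporter control wells by more than 3 SD; inconclusive means the two repeat wells disagree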;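 further: raw slope of fluorescence over initial fluorescence between 10 and 20 s after thallium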
# KCC2 secondary2: KCC2 modulators without ouabain present, confirmation, cell-based, HEK293 KCC2, thallium flux, FluoZin2, secondary assay 2. shares compounds with Cl transport mod. thallium flux FluoZin2 fluorescence; actives lie on both sides; F/F0 rise rate, 10–20 s post-thallium. normalized thallium flux at 10 µM. 23% of 3,700 active. AID 1715, 2009;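 active means thallium flux slope more than 3 SD above or below the plate's solvent-only control mean, mostly below; inconclusive means the two repeat wells disagreed; inactive means no significant shift from solvent-only controls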;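 further: raw slope with 0.1% DMSO as baseline and bumetanide as block control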
# HEK counter1: thallium flux modulation in parental HEK cells, confirmation, counter-screen for KCC2 modulator project, cell-based, counterscreen 1. HEK293 parental cells, thallium flux FluoZin2, ouabain; baseline-ratio fluorescence slope, 10–20 s after thallium. 46% of 3,700 active. thallium flux rate (normalised fluorescence) at 10 µM. AID 1716, 2009. shares compounds with Cl transport mod;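 active means thallium flux rate significantly above the same plate's solvent-only control wells, beyond their mean plus 3 SD; inconclusive means the two replicate wells gave conflicting results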
# KCC2 retest ouab: KCC2 inhibitors and activators, ouabain retest, confirmation, HEK-KCC2 cells | shares compounds with Cl transport mod | HEK293-KCC2, thallium flux FluoZin2 fluorescence; bidirectional: low = inhibitor, high = activator | raw Tl+ flux slope (below DMSO = inhibition, above = activation) at 10 µM | 48% of 3,700 active | AID 1717, 2009;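 active means thallium flux slope beyond 3 SD from same-plate DMSO control mean in most replicates, usually higher, sometimes lower; inconclusive means repeat tests gave conflicting results; inactive means no significant difference from controls in most replicates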;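 further: slope of initial-normalized fluorescence between seconds 10 and 20 after thallium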
# HEK counter2: native HEK Tl+ uptake effects, second counter-screen – HEK cells, counterscreen 2, counter-screen for KCC2 modulator project, confirmation; AID 1718, 2009; shares compounds with Cl transport mod; 33% of 3,700 active; HEK293 parental, thallium flux FluoZin-2 fluorescence slope; thallium flux slope at 10 µM;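 active means thallium flux slope above the same plate's solvent-control mean plus 3 SD in both duplicate wells; inconclusive means duplicate wells that disagreed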;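 further: run without ouabain in cells lacking the KCC2 cotransporter; slope of fluorescence scaled to its starting value between 10 and 20 s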
# An asterisk follows results filed as active; ? = inconclusive; / = no result given.
SMILES,Redox H2O2 prof,MDM2 E3 inh,ROMK primary,p97 ATPase inh,Cl transport mod,PKD1 kinase inh,KCC2 sec1,KCC2 bumet counter,KCC2 secondary2,HEK counter1,KCC2 retest ouab,HEK counter2
C/C(=N\NC(=O)c1c(Br)c(C)nn1C)c1ccc(NC(=O)C(C)Oc2ccc(Cl)cc2C)cc1 (stereo not given),-4,-74,/,4,1.1,-4,/,/,/,/,/,/
CCC(=O)NNC(=S)NC(=O)c1ccc(C)cc1,0,7,1.2,4,7.6*,-7,?,0.02*,0.03,0.013*,0.024,?
CN1/C(=C\C=Nc2ccc3ccccc3c2)C(C)(C)c2ccccc21,1,-11,/,-4,/,-12,/,/,/,/,/,/
Cc1ccc(C(=O)Nc2nnc(-c3ccco3)o2)cc1C,0,-9,/,6,8*,-2,0.013*,0.039*,0.029,0.019*,0.038*,0.011*
Cc1c(Cl)cccc1N=c1c([N+](=O)[O-])nn(-c2ccccc2)n1O,1,-11,1.6,-4,6*,-2,0.0063,0.0047,0.027,0.0078,0.019,0.0096
CC(=O)Oc1c(-c2ccco2)oc2ccccc2c1=O,-1,-8,1.4,8,40*,-3,0.045*,0.071*,0.057*,0.057*,0.056*,0.056*
CCC(C)NS(=O)(=O)c1ccc(S(=O)(=O)Nc2cc3c(cc2C(C)=O)OCO3)cc1 (stereo not given),2,-17,0.91,2,-0.14,6,/,/,/,/,/,/
CSc1nsc(SCC(=O)NC2CCCCC2)n1,1,23,/,-5,0.056,5,/,/,/,/,/,/
O=C(NCc1csc(-c2ccccc2)n1)c1cc(F)cc2c1OCOC2,/,-10,/,5,-3.8*,/,?,0.0053,0.029,0.0061,0.015*,0.0098
CCOC(=O)CSc1nc(NC#N)nc(N(CC)CC)n1,2,-5,1.5,3,-1.1,-4,/,/,/,/,/,/
COc1cc(C(CC(=O)N2CCCC2)c2c(OC)cc(OC)c3ccc(=O)oc23)cc(OC)c1OC (stereo not given),/,11,/,/,0.21,/,/,/,/,/,/,/
O=C(CSc1nc2ccccc2o1)NCc1ccc2c(c1)OCO2,0,-14,/,4,1,-19,/,/,/,/,/,/
O=C(CSc1nnc(SCc2cccc3ccccc23)s1)c1ccc2c(c1)OCO2,1,-13,/,-2,/,-6,?,0.028*,0.04*,0.034*,0.032*,0.035*
O=c1cc(-c2ccccc2)nc2cc(-c3ccco3)[nH]n12,/,-17,/,2,3.9*,/,?,0.014*,0.032,0.011*,?,0.0098
COc1ccc2c(c1)C(=O)[C@@H](O)[C@H](c1ccc(OC)c(Br)c1)O2,1,/,0.6,1,6*,1,0.0084,0.014*,0.031,0.02*,?,0.011
OCCN(Cc1ccccc1)Cc1cccc(Cl)c1Cl,1,2,/,-9,-0.6,-6,/,/,/,/,/,/
O=C(N/N=C/c1ccc(-c2cccc(C(F)(F)F)c2)o1)c1ccccc1O,1,-4,-0.81,2,4.8*,-1,0.0069,0.029*,0.033,0.016*,?,0.019*
CCN(CC)C(=S)NC(=O)c1ccc(F)cc1,-1,-2,0.71,-1,34*,0,0.008,0.052*,0.049*,0.033*,0.047*,0.042*
COCCNC(=O)/C(C#N)=C/c1cccs1,/,-11,/,5,0.34,/,/,/,/,/,/,/
CCN(CC)c1ccc(C(=O)OCC(=O)N(C)Cc2ccccc2)cc1,-2,-3,-0.46,0,-4.1*,0,0.0057,0.0057,0.029,0.0057,0.015*,0.01
O=C(O)Cc1cn(Cc2ccc(F)cc2)c2ccccc12,0,-3,0.024,4,-1.8,-3,/,/,/,/,/,/
O=C(/C=C/c1ccccc1)NC(=S)NNC(=O)Cc1cccs1,1,-12,/,6,6.3*,-2,0.0097,0.026*,0.031,?,?,0.012
Cn1c(NC(=S)Nc2ccccc2)nc2ccccc21,0,-33,1.1,5,7.4*,-8,?,0.064*,0.031,0.023*,0.043*,0.014*
O=C1CCN(S(=O)(=O)c2ccccc2)N1,2,-15,/,0,-5.6*,-4,0.009,0.0068,0.029,0.0074,0.066,0.0098
S=c1[nH]nc(-c2ccc3ccccc3n2)n1-c1cc(Cl)cc(Cl)c1,0,-7,0.54,1,22*,1,0.021*,0.054*,0.033,0.039*,0.051*,0.013*
COc1ccc(C(=O)c2cn[nH]c2-c2cc(Cl)ccc2O)cc1,0,-5,/,6,-5.1*,-7,0.0099,0.006,0.033,0.0072,0.022,0.011

# Bioassay records: PubChem, several laboratories
